An excerpt weighted towards active compounds, which were near 3.5% of everything screened.
RGS4 block: inhibitors of human RGS4; HEK293 M3R/RGS4 inducible, Fluo-4 calcium flux; hits give high values; triggered by carbachol at its EC20; B-score at 10 µM; actives 0.45% (n = 310,000); AID 463165;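 active means B-score, a plate-corrected calcium signal, over three deviations above library mean, with baseline fluorescence within five deviations of library mean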;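 further: RGS4 expression induced by doxycycline in cells with stable M3 receptor; B-score is computed from the integrated fluorescence ratio over baseline after carbachol; higher B-score means a larger calcium signal and so more RGS4 inhibition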
Target sequence (P49798 whole entry, looked up): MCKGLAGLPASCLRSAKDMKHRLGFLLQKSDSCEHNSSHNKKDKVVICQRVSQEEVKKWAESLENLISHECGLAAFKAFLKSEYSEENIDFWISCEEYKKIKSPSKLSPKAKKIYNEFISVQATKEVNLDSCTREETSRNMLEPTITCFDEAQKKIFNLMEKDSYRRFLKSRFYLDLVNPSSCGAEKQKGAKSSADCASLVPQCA
RGS4 act: potentiators or activators of RGS4; HEK293 M3R/inducible RGS4, carbachol calcium flux Fluo4; hits give low values; B-score at 10 µM; actives 0.92% (n = 310,000);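 active means B-score of the integrated calcium signal more than 4 SD below the library mean, with starting fluorescence not abnormally high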;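 further: negative B-score means reduced calcium response which marks RGS4 activation or potentiation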
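System – HEK293 FlpIn-TREx cells, stable M3R, doxycycline-inducible RGS4 · Reagent – ECmax carbachol challenge · Times – compound preincubation 20 min at room temperature before agonist · Technique – Fluo4 fluorescence kinetic imaging of calcium · Measure – B score of integrated Fluo4 ratio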
MrgX1 antag: antagonists of human MrgX1 receptor; AID 588676; actives 1.3% (n = 310,000); Q96LB2; B-score at 10 µM; MRGX1-HEK293 calcium flux, Fluo-4, BAM8-22 antagonism; hits give low values;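 active means calcium-response B-score plate-corrected more than 3 library SD below zero, starting fluorescence within 5 deviations, no agonist response on first addition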;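 further: peak minus trough fluorescence over baseline after final BAM8-22 challenge near maximal dose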
Target sequence (Q96LB2 whole entry, looked up): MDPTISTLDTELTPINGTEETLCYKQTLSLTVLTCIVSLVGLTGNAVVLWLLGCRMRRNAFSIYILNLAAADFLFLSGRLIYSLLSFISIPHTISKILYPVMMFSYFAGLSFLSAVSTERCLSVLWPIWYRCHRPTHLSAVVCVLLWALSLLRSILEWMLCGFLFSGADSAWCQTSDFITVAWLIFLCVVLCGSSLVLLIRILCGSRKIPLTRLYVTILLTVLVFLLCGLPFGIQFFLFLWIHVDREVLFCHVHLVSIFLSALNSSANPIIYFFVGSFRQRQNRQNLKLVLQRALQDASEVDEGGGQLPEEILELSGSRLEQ
MrgX1 ag: agonists of human MrgX1 receptor. Q96LB2. MrgX1-HEK293 cells, Fluo-4 calcium fluorescence, agonist mode; hits give high values. B-score at 10 µM. actives 0.44% (n = 310,000);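 active means calcium response B-score plate-corrected fluorescence ratio at least 3 library SD, with starting fluorescence B-score inside 5 SD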
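Material: MrgX1-expressing HEK293 cells; input: 15,000 cells per well; doses: test compound given as first of three sequential additions; schedule: overnight plating before 1 h dye loading; technique: Fluo-4 NW calcium-flux fluorescence, kinetic read; evaluation: baseline-normalised fluorescence change ratio, B-scored; control set: plate-wise positive and negative controls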
MrgX1 allo act: human MrgX1 positive allosteric modulation, primary screen | Q96LB2 | actives 0.63% (n = 310,000) | MrgX1-HEK293, Fluo-4 calcium flux, FDSS; hits give high values | AID 588675 | B-score at 10 µM;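 active means plate-corrected calcium response at least 3 library SD above typical, normal starting fluorescence, not activating the receptor alone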;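 further: compound read alongside a low EC10 to EC30 dose of BAM8-22 agonist; peak minus trough fluorescence over baseline measured at the second addition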
MrgX1 ag confirm: human MrgX1 agonism, re-confirmation screen. activation, % at 10 µM. MrgX1-HEK293, Fluo-4 calcium fluorescence, FDSS. actives 78% (n = 600). shares compounds with MrgX1 ag. AID 602412;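 active means calcium signal rise, corrected for plate position, at least 3 library SD high, with starting brightness within 5 such deviations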
HEK293 Ca flux: counter-screen for MrgX1 antagonists: effect in parental HEK293 cells | fluorescence ratio F(max-min)/F0 at 10 µM | actives 2% (n = 4,000) | shares compounds with MrgX1 antag | Fluo-4 calcium fluorescence, FDSS;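 active means duplicate-averaged calcium fluorescence ratio at least three times the standard deviation of buffer wells, a nonspecific response in parental cells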
HEK293 Ca counter: activity in parental HEK293 cells without MrgX1; fluorescence ratio F(max-min)/F0 at 10 µM; actives 0.4% (n = 4,000); parental HEK293 calcium flux, Fluo-4 fluorescence ratio; hits give high values; shares compounds with MrgX1 antag; AID 624114;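 active means calcium fluorescence ratio, averaged over duplicates, at least 3 SD of the buffer-well ratio, meaning a nonspecific response in receptor-free cells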;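 further: untransfected parental HEK293 lacking MrgX1 used as counterscreen for MrgX1 allosteric activators; fluorescence change taken during the second addition on a kinetic imager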
HEK293 Ca cntr2: activity in parental HEK293 cells lacking MrgX1 receptor; actives 8.7% (n = 4,000); fluorescence ratio F(max-min)/F0 at 10 µM; shares compounds with MrgX1 antag; AID 624115; Fluo-4 calcium fluorescence (FDSS); hits give high values;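 active means calcium fluorescence ratio at least three times the spread of buffer wells, meaning a non-specific response in parental cells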
* marks the source's active call; other numbers are inactive results; i = inactive; · = no result shown.

SMILES | RGS4 block | RGS4 act | MrgX1 antag | MrgX1 ag | MrgX1 allo act | MrgX1 ag confirm | HEK293 Ca flux | HEK293 Ca counter | HEK293 Ca cntr2
Nc1ncccc1OCc1ccc(Cl)c(Cl)c1 | i | i | i | 41* | i | 172%* | i | i | i
COc1ccc(C(=O)Cc2ccc3c(c2)OCO3)c(O)c1 | i | i | i | i | i | · | · | · | ·
COc1cc(C#N)ccc1OCC(=O)N1CCc2ccccc2C1 | i | i | i | 50* | i | i | i | i | i
Cc1[nH]n(-c2ccccc2)c(=O)c1N=Nc1nccs1 | i | i | i | 66* | i | 261%* | i | i | 51*
CCOC(=O)N1CCN(c2nc(-c3ccc(OC)cc3)no2)CC1 | i | i | i | 74* | i | i | i | i | i
CCN(CC)CCCOc1ccc(Cl)c(Cl)c1 | i | i | i | 107* | i | i | i | i | i
Cc1cccc(C)c1OCc1nc2ccccc2[nH]1 | i | i | i | i | i | · | · | · | ·
CCCCOc1cc(=O)[nH]c(=O)[nH]1 | i | i | i | i | i | · | · | · | ·
CCOC(=O)C1CCCN(C(=S)NC2CCCC2)C1 (centres undefined) | i | i | i | i | i | · | · | · | ·
COc1ccc(N2CCN(C(=O)c3cccnc3)CC2)c([N+](=O)[O-])c1 | i | i | i | i | i | · | · | · | ·
CCC1c2ccc(C)n2CCN1C(=O)Nc1cc(Cl)ccc1OC (centres undefined) | i | i | i | 33* | i | i | i | i | i
O=C(OC1CCCCC1=O)c1cccc(S(=O)(=O)N2CCCCC2)c1 (centres undefined) | i | i | i | i | i | · | · | · | ·
COC(=O)[C@@H](Cc1c[nH]c2ccccc12)NC(=O)c1cc(=O)[nH]c2ccccc12 | i | i | i | i | i | · | · | · | ·
COc1ccc(N2CCN(C(=O)CCNC(=O)c3ccc(C(C)(C)C)cc3)CC2)cc1 | i | i | i | i | i | · | · | · | ·
COc1ccc(CCNC(=O)Cc2ccc(Cl)cc2)cc1OC | i | i | i | i | i | · | · | · | ·
O=C(Nc1ccccc1C(=O)N1CCOCC1)C1COc2ccccc2O1 (centres undefined) | i | i | i | i | i | · | · | · | ·
O=C1COc2ccc(C(=O)CSc3nnc(Cc4cccs4)n3-c3ccccc3)cc2N1 | i | i | i | 27* | i | 175%* | i | i | i
Cc1cccc(N/C(N)=N/c2nc(C)cc(C)n2)c1 | i | i | i | 69* | i | 358%* | i | i | 76*
CCCCCc1cc(O)c2c(C)cc(=O)oc2c1 | i | i | i | i | i | · | · | · | ·
Cc1cccc(C(=O)NC(=S)NNC(=O)Cc2ccccc2)c1 | i | i | i | 119* | i | 638%* | i | i | 137*
O=C(Nc1ccon1)c1csc2c1CCCC2 | i | i | i | i | i | · | · | · | ·
CC(C)OC(=O)CN1C(=O)S/C(=C/c2ccc(N3CCCCC3)o2)C1=O | i | i | i | 64* | i | i | 0.079* | i | i
CN1CCCC1CCNc1ccc2sc3ccccc3c(=O)c2c1 (centres undefined) | i | i | i | 50* | i | 424%* | i | i | 118*
COc1ccc(S(=O)(=O)N2CCC(C(=O)N[C@@H](C)C(=O)NCc3ccc(F)cc3)CC2)cc1 | i | i | i | i | i | · | · | · | ·
CC1CCC(C(C)C)C(OC(=O)CSc2nc(N)cc(=O)[nH]2)C1 (centres undefined) | i | i | i | i | i | · | · | · | ·
SMILES | RGS4 block | RGS4 act | MrgX1 antag | MrgX1 ag | MrgX1 allo act | MrgX1 ag confirm | HEK293 Ca flux | HEK293 Ca counter | HEK293 Ca cntr2
CC(=O)Nc1ccc(S(=O)(=O)/N=C2\SCCN2S(=O)(=O)c2ccc(NC(C)=O)cc2)cc1 | i | i | i | 41* | i | 270%* | i | i | i
Cc1ccccc1C(=O)NNC(=S)NC(=O)COc1ccccc1 | i | i | i | 120* | i | 640%* | i | i | 125*
CC(C)c1[nH]nc2c1C(c1ccco1)C(C#N)=C(N)O2 (centres undefined) | i | i | i | 27* | i | i | i | i | i
Cn1cc(C=C2C(=O)OC3(CCCCC3)OC2=O)c2ccccc21 | i | i | i | i | i | · | · | · | ·
CC(C)(C)C(=O)NC(=S)NNC(=O)c1sc2ccccc2c1Cl | i | i | i | 142* | i | 917%* | i | i | 177*
CCOc1ncccc1C(=O)NCc1ccccc1 | i | i | i | i | i | · | · | · | ·
Fc1cccc(Nc2nc3ccccc3n3nnnc23)c1 | i | i | i | i | i | · | · | · | ·
N#CC1=C(SCc2ccccc2)NC(=O)CC1c1ccco1 (centres undefined) | i | i | i | 41* | i | 180%* | i | i | i
N#Cc1ccc(-c2cccnc2)nc1SCC(=O)c1ccccc1 | i | i | i | 30* | i | 197%* | i | i | i
Cc1ccc(NC(=O)COc2ccc(Br)cn2)cc1 | i | i | i | i | i | · | · | · | ·
Cc1ccc(C(=O)NNC(=S)NC(=O)COc2ccccc2)cc1 | i | i | i | 109* | i | 618%* | i | i | 116*
c1ccn2cc(-c3ccc4c(c3)OCO4)cc2c1 | i | i | i | i | i | · | · | · | ·
CC(C)C(=O)NCCc1nc2ccccc2n1C | i | i | i | i | i | · | · | · | ·
COc1cccc(NC(=O)CSc2nnnn2C2CCCC2)c1 | i | i | i | i | i | · | · | · | ·
O=c1c2ccccc2nc(SCc2cccc(F)c2)n1C1CCCC1 | i | i | i | 29* | i | 196%* | i | 53* | i
COc1ccc(CC(=O)Nc2ccccc2-c2ccccc2)cc1OC | i | i | i | i | i | · | · | · | ·

Assay outcomes as filed in PubChem.
